The record followed here is ChEMBL document CHEMBL1155317, “Design and optimisation of potent gp120-CD4 inhibitors” (Bioorg Med Chem Lett, 2009).

Molecules are shown by their SMILES.

A short description of series [1]: Inhibition of HIV1 NL4-3 gp160 assessed as inhibition of interaction between gp120 and host CD4 receptor by cell-cell fusion assay. On the set-up: species or system Human immunodeficiency virus 1.
In series [2] the test system is Human immunodeficiency virus 1. The series is described as follows: Antiviral activity against Human immunodeficiency virus 1 NL4-3 infected HeLaP4 cells after 5 days by beta-galactosidase reporter assay. It is filed as functional, organism-based. The settings on record: Human immunodeficiency virus 1, NL4-3, HeLaP4, 120 h. A digest of the protocol: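 HeLa-P4 cells were premixed with NL4-3 virus and added at 10^5 cells/mL to wells containing diluted compound. Plates were incubated for 5 days at 37 °C in humidified 5% CO₂. Infection was quantified with a β-galactosidase reporter assay.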

The nature of series [3]: Half life in rat at 1 mg/kg, iv and 1 mg/kg, po. It is filed as ADME, organism-based. The settings on record: in vivo.
Series [4] in a line: Bioavailability in rat at 1 mg/kg. The settings on record: in vivo. The class given is ADME, organism-based.
Series [5] is described as follows: Fraction of compound absorbed in rat at 1 mg/kg, iv and 1 mg/kg, po. It is filed as ADME, organism-based. As to conditions: in vivo, read-out: Fabs.
A short description of series [6]: Clearance in rat at 1 mg/kg, iv and 1 mg/kg, po. The class given is ADME, organism-based. As to conditions: in vivo.
In series [7] the test system is Rattus norvegicus. The series is described as follows: Unbound volume of distribution in rat at 1 mg/kg, iv and 1 mg/kg, po. It is filed as ADME, organism-based. As to conditions: in vivo.
Series [8] relates to Rattus norvegicus. The series is described as follows: Unbound clearance in rat at 1 mg/kg, iv and 1 mg/kg, po. The class given is ADME, organism-based. The settings on record: in vivo.
Series [9] relates to Human immunodeficiency virus 1. The series is described as follows: Antiviral activity against Human immunodeficiency virus 1 isolate 04-116886_VL_578.66. The class given is functional. A digest of the protocol:
(§1)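 Testing against these strains was contracted out and used the PhenoSense phenotypic antiviral assay.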

For series [10], the system named is Human immunodeficiency virus 1. The series is described as follows: Antiviral activity against Human immunodeficiency virus 1 isolate 04-116873_VL_754.51. It is filed as functional. In a few lines: as §1
Series [11] has as its system Human immunodeficiency virus 1. The series is described as follows: Antiviral activity against Human immunodeficiency virus 1 HXB2. It is filed as functional. In a few lines: as §1
In series [12] the test system is Human immunodeficiency virus 1. The series is described as follows: Antiviral activity against Human immunodeficiency virus 1 isolate 04-116884_VL_328.45. It is filed as functional. In a few lines:
as §1

Series [13] relates to Human immunodeficiency virus 1. The series is described as follows: Antiviral activity against Human immunodeficiency virus 1 isolate 04-116877_VL_938.28. The class given is functional. A digest of the protocol: as §1
The subject of series [14] is Human immunodeficiency virus 1. The series is described as follows: Antiviral activity against Human immunodeficiency virus 1 isolate 04-116870_VL_181.51. It is filed as functional. In a few lines: as §1
In series [15] the test system is Human immunodeficiency virus 1. The series is described as follows: Antiviral activity against Human immunodeficiency virus 1 isolate 04-116889_VL_440.85. The class given is functional. A digest of the protocol:
as §1

Series [16] relates to Human immunodeficiency virus 1. The series is described as follows: Antiviral activity against Human immunodeficiency virus 1 isolate 04-116875_VL_279.69. It is filed as functional. In a few lines: as §1
Series [17] concerns Human immunodeficiency virus 1. The series is described as follows: Antiviral activity against Human immunodeficiency virus 1 isolate 04-116883_VL_432.63. The class given is functional. A digest of the protocol:
as §1

The subject of series [18] is Human immunodeficiency virus 1. The series is described as follows: Antiviral activity against Human immunodeficiency virus 1 isolate 04-116867_VL_837.51. It is filed as functional. A digest of the protocol:
as §1

Series [19] concerns Human immunodeficiency virus 1. The series is described as follows: Antiviral activity against Human immunodeficiency virus 1 isolate 04-116881_VL_338.52. The class given is functional. A digest of the protocol:
as §1

The test system of series [20] is Human immunodeficiency virus 1. The series is described as follows: Antiviral activity against Human immunodeficiency virus 1 isolate 04-116880_VL_696.65. The class given is functional. In a few lines:
as §1

Series [21] relates to Human immunodeficiency virus 1. The series is described as follows: Antiviral activity against Human immunodeficiency virus 1 isolate 04-116890_VL_781.45. The class given is functional. In a few lines: as §1
The subject of series [22] is Human immunodeficiency virus 1. The series is described as follows: Antiviral activity against Human immunodeficiency virus 1 isolate 04-116888_VL_113.66. The class given is functional. In a few lines:
as §1

The test system of series [23] is Human immunodeficiency virus 1. The series is described as follows: Antiviral activity against Human immunodeficiency virus 1 isolate 04-116885_VL_530.54. The class given is functional. A digest of the protocol:
as §1

The subject of series [24] is Human immunodeficiency virus 1. The series is described as follows: Antiviral activity against Human immunodeficiency virus 1 isolate 04-116874_VL_560.34. The class given is functional. A digest of the protocol: as §1
The test system of series [25] is Human immunodeficiency virus 1. The series is described as follows: Antiviral activity against Human immunodeficiency virus 1 isolate 04-116876_VL_969.72. It is filed as functional. In a few lines: as §1
Series [26] has as its system Human immunodeficiency virus 1. The series is described as follows: Antiviral activity against Human immunodeficiency virus 1 isolate 04-116872_VL_186.32. The class given is functional. A digest of the protocol:
as §1

The test system of series [27] is Human immunodeficiency virus 1. The series is described as follows: Antiviral activity against Human immunodeficiency virus 1 isolate 04-116868_VL_518.14. It is filed as functional. A digest of the protocol:
as §1

For series [28], the system named is Human immunodeficiency virus 1. The series is described as follows: Antiviral activity against Human immunodeficiency virus 1 isolate 04-116871_VL_781.69. It is filed as functional. In a few lines: as §1
For series [29], the system named is Human immunodeficiency virus 1. The series is described as follows: Antiviral activity against Human immunodeficiency virus 1 JRCSF. The class given is functional, Human immunodeficiency virus type 1 (JRCSF ISOLATE). A digest of the protocol:
as §1

In series [30] the test system is Human immunodeficiency virus 1. The series is described as follows: Antiviral activity against Human immunodeficiency virus 1 isolate 04-116878_VL_241.32. It is filed as functional. In a few lines: as §1
The nature of series [31]: Metabolic stability in human liver microsomes assessed as half life. It is filed as ADME, Microsome.
Series [32] concerns Human immunodeficiency virus 1. The series is described as follows: Antiviral activity against Human immunodeficiency virus 1 isolate 04-116892_VL_534.93. It is filed as functional. In a few lines:
as §1

For series [33], the system named is Human immunodeficiency virus 1. The series is described as follows: Antiviral activity against Human immunodeficiency virus 1 isolate 04-116879_VL_988.03. It is filed as functional. A digest of the protocol:
as §1

Series [34] relates to Human immunodeficiency virus 1. The series is described as follows: Antiviral activity against Human immunodeficiency virus 1 isolate 04-116882_VL_624.75. It is filed as functional. In a few lines: as §1
Series [35] deals with Human immunodeficiency virus 1. The series is described as follows: Antiviral activity against Human immunodeficiency virus 1 isolate 04-116869_VL_833.52. It is filed as functional. In a few lines:
as §1

Series [36] has as its system Human immunodeficiency virus 1. The series is described as follows: Antiviral activity against Human immunodeficiency virus 1 isolate 04-116893_VL_193.95. The class given is functional. In a few lines:
as §1

Consider `CC(Oc1cccc2cnccc12)C(=O)N1CCN(C(=O)c2ccccc2)C[C@H]1C` (some centres not stated), for which the IC50 was 0.103 µM in [1] and 0.492 µM in series [2].

Take `CC(Oc1cccc2ccccc12)C(=O)N1CCN(C(=O)c2ccccc2)C[C@H]1C` (some centres not stated): the values for the 50% inhibitory concentration (IC50) in series [1] and in series [2] were 0.123 µM and 1.07 µM, respectively.

Consider `CNC(=O)c1cc(OC)c(O[C@@H](C)C(=O)N2CCN(c3nccn3CC3CC3)C[C@H]2C)cn1`, for which the IC50 in [1] was 1.9 µM.

As for `CNC(=O)c1ccc(O[C@@H](C)C(=O)N2CCN(C(=O)c3ccccc3)C[C@H]2C)c2cccnc12`, in series [1], the concentration for half-maximal inhibition (IC50) was 1.26 µM.

In series [3], `CNc1ccc2c(O[C@@H](C)C(=O)N3CCN(C(=O)c4ccccc4)C[C@H]3C)cccc2n1` had a half-life of 54 min. In [4], this compound gave a bioavailability of 42%. The Fa in series [5] was 60%. The clearance in series [6] came out at 27 mL/min/kg. Also, the IC50 in series [1] is 0.005 µM; in series [2], 0.013 µM. The Vdu with Rattus norvegicus [7] turned out to be 10.5 L/kg. In the series with Rattus norvegicus [8], this compound yielded a CL free of 129 mL/min/kg.

In the case of `CNC(=O)c1cc(OC)c(O[C@@H](C)C(=O)N2CCN(c3nccc4[nH]ncc34)C[C@H]2C)cn1`, the half-inhibitory concentration (IC50) stood at 0.024 µM in series [1] and 0.006 µM in [2].

As for `CC(Oc1cccc2c(=O)[nH]ccc12)C(=O)N1CCN(C(=O)c2ccccc2)C[C@H]1C` (some centres not stated), the figures for the IC50 in [1] and in series [2] were 0.068 µM and 1.05 µM, respectively.

In the case of `CC(Oc1cccc2ncccc12)C(=O)N1CCN(C(=O)c2ccccc2)C[C@H]1C` (some centres not stated), the IC50 in series [1] was 0.099 µM; in series [2], 0.271 µM.

As for `CNC(=O)c1cc(OC)c(O[C@@H](C)C(=O)N2CCN(c3nccc4[nH]cnc34)C[C@H]2C)cn1`, the IC50 in series [1] is 0.024 µM; in [2] it was 0.007 µM.

In the case of `CC(Oc1cccc2nccnc12)C(=O)N1CCN(C(=O)c2ccccc2)C[C@H]1C` (some centres not stated), in series [1], the IC50 was found to be 0.493 µM.

With `Cc1nc2c(OC(C)C(=O)N3CCN(C(=O)c4ccccc4)C[C@H]3C)cccc2o1` (some centres not stated), in series [1], the IC50 worked out at 2.04 µM.

With `CC(Oc1cccc2ccncc12)C(=O)N1CCN(C(=O)c2ccccc2)C[C@H]1C` (some centres not stated), the 50% inhibitory concentration (IC50) in series [1] turned out to be 0.575 µM; in series [2], 2.04 µM.

Regarding `CNC(=O)c1cc(OC)c(O[C@@H](C)C(=O)N2CCN(c3nccc4ccccc34)C[C@H]2C)cn1`, the IC90 amounted to 0.12 µM in series [9]; 0.0013 µM in [10]; 0.0014 µM in series [11]; 0.0008 µM in series [12]; 0.002 µM in [13]; 0.006 µM in [14]. Moreover, the concentration for an effect of 90% (IC90) is 0.005 µM in series [15]; 0.014 µM in series [16]; over 0.666 µM in series [17]; 0.04 µM in [18]; 0.201 µM in [19]; 0.276 µM in [20]. Also, the IC90 was determined as 0.144 µM in [21]; 0.324 µM in series [22]; 0.008 µM in series [23]; 0.005 µM in [24]; 0.037 µM in series [25]; 0.036 µM in [26]. Moreover, the IC90 was 0.001 µM in [27]; 0.0005 µM in series [28]; 0.0003 µM in [29]; 0.23 µM in series [30]; 0.199 µM in series [32]; 0.008 µM in series [33]. Further, the 90% effect concentration (IC90) in [34] was 0.003 µM; in series [35] it was 0.024 µM; in series [36], 0.023 µM. Besides, the results for the half-life in [3] and in series [31] were 30 min and 4 min, respectively. In [4], this compound gave a bioavailability of 21%. Moreover, the Fa in [5] stood at 100%. In [6], the clearance worked out at 48 mL/min/kg. Besides, the IC50 in series [1] worked out at 0.00029 µM; in series [2], 0.00012 µM. The Vdu with Rattus norvegicus [7] came out at 9.4 L/kg. In the series on Rattus norvegicus [8], this compound displayed a CL free of 198 mL/min/kg.

Turning to `CNC(=O)c1ccc2c(O[C@@H](C)C(=O)N3CCN(C(=O)c4ccccc4)C[C@H]3C)cccc2n1`, the figures for the half-inhibitory concentration (IC50) in series [1] and in [2] were 0.078 µM and over 4 µM, respectively.

`CC(Oc1cncc2ccccc12)C(=O)N1CCN(C(=O)c2ccccc2)C[C@H]1C` (some centres not stated): the IC50 in series [1] came out at 9.37 µM.

`CNC(=O)c1cc(OC)c(O[C@@H](C)C(=O)N2CCN(c3nccc4ncccc34)C[C@H]2C)cn1`: the IC50 in series [1] came out at 0.029 µM; in series [2], 0.126 µM.

As a reminder, the IC50 is the concentration needed to halve the response being measured. What is called half-life is how long it takes for the measured level to halve. As a reminder, the bioavailability is the share of a dose that reaches the circulation, judged against a reference dose that is usually intravenous. Higher therefore signals much systemic uptake. The IC90 is the concentration at which the effect reaches the 90% level.
